Calls of active or inactive are those of the source. The rule behind the calls is not given here.
Key:
SH-SY5Y [1] = experiment: Antiproliferative activity against human SH-SY5Y cells assessed as cell viability at 40 uM after 48 hrs relative to control; format: functional; settings: read-out: Activity
Outline: (§1)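 Single fixed concentration of 40 µM against HeLa or SH-SY5Y cells; viability given as mean ± S.E.M., n = 8 from two separate experiments.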

HeLa [2] = experiment: Antiproliferative activity against human HeLa cells assessed as cell viability at 40 uM after 48 hrs relative to control; format: functional; settings: read-out: Activity; outline: as §1
HeLa [3] = experiment: Inhibition of TNFalpha-induced NFkappaB activation assessed as TNFalpha-induced transcription level in human HeLa cells at 30 uM incubated for 6 hrs by luciferase reporter gene assay; format: cell-based; design: scale not given: the % may be the effect or the level left
Outline: (§2)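 HeLa NF-κB luciferase reporter: cells plated at 5 × 10³/well; after 8 h, TNFα (20 ng/mL) applied for 6 h with or without compound. Firefly luciferase normalized to pRLTK Renilla by dual-luciferase read-out; n = 6–11 from 3–6 experiments.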

Tubulin (Homo sapiens) [4] = biological target: T1, Tubulin (Homo sapiens) (UniProt P68371+Q9H4B7+P0DPH7+P68366+Q13509+Q71U36+P04350+Q3ZCM7+P07437+P68363+Q9BQE3+Q6PEY2+Q13885+Q9BVA1+Q9BUF5); experiment: Inhibition of tubulin (unknown origin) polymerization up to 60 uM; format: protein-complex assay
Outline: (§3)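 Cell-free fluorescence-based tubulin polymerization kit; compound tested from 10 µM up to 60 µM.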

HeLa [5] = experiment: Cell cycle arrest in human HeLa cells at IC50 to 2 times IC50 after 8 hrs by FACS analysis; format: functional, cell-based
Outline: (§4)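 HeLa cells seeded at 6 × 10⁵ cells/well, starved overnight, then exposed at IC50, 2× and 3× IC50 for 8 h or 16 h. Cells fixed in 70% EtOH overnight at −20 °C, then RNase-treated (100 µg/mL, 1 h, 37 °C) before cell-cycle phase analysis.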

SH-SY5Y [6] = experiment: Antiproliferative activity against human SH-SY5Y cells assessed as cell viability after 48 hrs; format: functional, cell-based
HeLa [7] = experiment: Cell cycle arrest in human HeLa cells assessed as accumulation at […] phase at IC50 to 2 times IC50 after 16 hrs by FACS analysis; format: functional, cell-based; outline: as §4
Tubulin (Homo sapiens) [8] = biological target: T1, Tubulin (Homo sapiens); experiment: Inhibition of tubulin polymerization in human HeLa cells assessed as increase in soluble fraction incubated for 16 hrs by cellular assay; format: cell-based
Outline: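 HeLa cells exposed 16 h; proteins extracted in presence of paclitaxel, pelletable and soluble fractions separated and resolved by SDS–PAGE.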

HeLa [9] = experiment: Antiproliferative activity against human HeLa cells assessed as cell viability after 48 hrs; format: functional, cell-based
HeLa [10] = experiment: Potentiation of TNFalpha-induced NFkappaB activation in human HeLa cells at 3 uM incubated for 6 hrs by luciferase reporter gene assay; format: cell-based; outline: as §2
Tubulin (Homo sapiens) [11] = biological target: T1, Tubulin (Homo sapiens); experiment: Inhibition of tubulin (unknown origin) polymerization at 10 uM; format: protein-complex assay; outline: as §3

Structure (SMILES) | viability at 40 µM (SH-SY5Y [1]) [%] | viability at 40 µM (HeLa [2]) [%] | Activity (HeLa [3]) [%] | Activity (Tubulin (Homo sapiens) [4]) | Activity (HeLa [5]) | IC50 (SH-SY5Y [6]) [µM] | Activity (HeLa [7]) | inhibition (Tubulin (Homo sapiens) [8]) | IC50 (HeLa [9]) [µM] | fold change (FC) (HeLa [10]) | inhibition (Tubulin (Homo sapiens) [4]) | Activity (Tubulin (Homo sapiens) [11])
COc1cccc(/C=C/n2cc(/C=C/c3ccc(O)cc3)nn2)c1 | 68.9 | 41.9 | 94.3 |  |  |  |  |  |  |  |  | 
Oc1ccc(/C=C/n2cc(/C=C/c3ccccc3)nn2)cc1 | 48 | 50.7 | 88.9 |  |  |  |  |  |  |  |  | 
COc1ccc(/C=C/c2cn(/C=C/c3ccc(O)c(OC)c3)nn2)cc1 | 50 | 67.9 | 146 |  |  |  |  |  |  |  |  | 
COc1cc(/C=C/c2cn(/C=C/c3ccc(O)cc3)nn2)ccc1O | 55.4 | 56.8 | 96 |  |  |  |  |  |  |  |  | 
COc1cc(/C=C/n2cc(/C=C/c3cc(OC)c(OC)c(OC)c3)nn2)ccc1O | 23.5 | 23 | 27.5 | inactive | inactive | 7.8 | Active | inactive | 13.6 |  |  | 
COc1ccc(/C=C/c2cn(/C=C/c3cccc(OC)c3)nn2)cc1 | 52 | 55.1 | 81.3 |  |  |  |  |  |  |  |  | 
COc1cc(/C=C/c2cn(/C=C/c3ccc(O)cc3)nn2)cc(OC)c1OC | 21.3 | 19.2 | 14.6 | inactive | inactive | 1.7 | Active | inactive | 1.5 |  |  | 
COc1cc(/C=C/c2cn(/C=C/c3ccccc3)nn2)cc(OC)c1OC | 69.2 | 52.1 | 65.3 |  |  |  |  |  |  |  |  | 
COc1ccc(/C=C/c2cn(/C=C/c3ccc(O)c(OC)c3)nn2)cc1O | 18.1 | 7.9 | 15.3 | inactive | inactive | 6.9 | Active | inactive | 11.7 |  |  | 
COc1cccc(/C=C/n2cc(/C=C/c3ccc(O)c(O)c3)nn2)c1 | 27.7 | 16.6 | 97 |  |  | 17 |  |  | 18.7 |  |  | 
COc1ccc(/C=C/c2cn(/C=C/c3ccc(O)cc3)nn2)cc1 | 25.7 | 66.3 | 131 |  |  | 11.3 |  |  | 34 |  |  | 
COc1cc(/C=C/n2cc(/C=C/c3ccccc3)nn2)ccc1O | 86.7 | 84.3 | 144 |  |  |  |  |  |  |  |  | 
Oc1ccc(/C=C/c2cn(/C=C/c3ccccc3)nn2)cc1 | 70.6 | 39.5 | 85.4 |  |  |  |  |  |  |  |  | 
COc1cccc(/C=C/n2cc(/C=C/c3ccc(O)c(OC)c3)nn2)c1 | 66.3 | 66.9 | 57 |  |  |  |  |  |  |  |  | 
COc1cc(/C=C/n2cc(/C=C/c3ccc(O)cc3)nn2)ccc1O | 50.3 | 83.5 | 73.2 |  |  |  |  |  |  |  |  | 
COc1cccc(/C=C/n2cc(/C=C/c3cc(OC)c(OC)c(OC)c3)nn2)c1 | 99.9 | 77.9 | 42.2 | inactive |  |  |  | inactive |  |  |  | 
COc1cccc(/C=C/c2cn(/C=C/c3cccc(OC)c3)nn2)c1 | 71.4 | 92.8 | 71 |  |  |  |  |  |  |  |  | 
Oc1ccc(/C=C/n2cc(/C=C/c3ccc(O)c(O)c3)nn2)cc1 | 60.4 | 60.1 | 124 |  |  |  |  |  |  |  |  | 
COc1cc(/C=C/c2cn(/C=C/c3ccc(O)c(OC)c3)nn2)ccc1O | 36.1 | 50.5 | 48 | inactive |  | 17.8 |  | inactive | 36.4 | 2 |  | 
Oc1ccc(/C=C/c2cn(/C=C/c3ccc(O)cc3)nn2)cc1 | 49.6 | 55.3 | 112 |  |  |  |  |  |  |  |  | 
COc1cccc(/C=C/c2cn(/C=C/c3ccccc3)nn2)c1 | 88.7 | 93.9 | 87 |  |  |  |  |  |  |  |  | 
COc1cccc(/C=C/n2cc(/C=C/c3ccccc3)nn2)c1 | 107 | 82.1 | 76.1 |  |  |  |  |  |  |  |  | 
COc1ccc(/C=C/c2cn(/C=C/c3ccccc3)nn2)cc1 | 126 | 69.2 | 74.5 |  |  |  |  |  |  |  |  | 
COc1cccc(/C=C/c2cn(/C=C/c3ccc(O)c(OC)c3)nn2)c1 (mixture of isomers) | 65.3 | 38.7 | 88.9 |  |  |  |  |  |  |  |  | 
C(=C\c1cn(/C=C/c2ccccc2)nn1)/c1ccccc1 | 118 | 70 | 79.9 |  |  |  |  |  |  |  |  | 
Oc1ccc(/C=C/c2cn(/C=C/c3ccccc3)nn2)cc1O | 40.1 | 18.4 | 167 |  |  |  |  |  |  |  |  | 
COc1cc(/C=C/c2cn(/C=C/c3ccccc3)nn2)ccc1O | 110 | 79.5 | 138 |  |  |  |  |  |  |  |  | 
COc1cc(/C=C/C(=O)CC(=O)/C=C/c2ccc(O)c(OC)c2)ccc1O [CURCUMIN] | 22.6 | 42.5 | 60.5 |  | inactive | 16.1 | Active | inactive | 21.8 |  | Active | inactive
COc1cccc(/C=C/c2cn(/C=C/c3ccc(O)cc3)nn2)c1 | 37.9 | 30.4 | 61.5 |  |  | 9 |  |  | 17.2 |  |  | 

From ChEMBL document CHEMBL3739312, “Triazole-curcuminoids: A new class of derivatives for 'tuning' curcumin bioactivities?” (Bioorg Med Chem, 2016)
